GRK2 inh: human GRK2 inhibition via aptamer displacement; bead flow cytometry, FAM-aptamer displacement from GRK2; inhibition of aptamer binding, % at 10 µM; actives 0.59% (n = 330,000); AID 488847;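 active = inhibition of aptamer binding above 40%, roughly 3 SD of noise, on plates passing a quality check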;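 also: median bead fluorescence of bound FAM aptamer so fluorescent compounds give negative values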
Target sequence (P25098 whole entry, looked up): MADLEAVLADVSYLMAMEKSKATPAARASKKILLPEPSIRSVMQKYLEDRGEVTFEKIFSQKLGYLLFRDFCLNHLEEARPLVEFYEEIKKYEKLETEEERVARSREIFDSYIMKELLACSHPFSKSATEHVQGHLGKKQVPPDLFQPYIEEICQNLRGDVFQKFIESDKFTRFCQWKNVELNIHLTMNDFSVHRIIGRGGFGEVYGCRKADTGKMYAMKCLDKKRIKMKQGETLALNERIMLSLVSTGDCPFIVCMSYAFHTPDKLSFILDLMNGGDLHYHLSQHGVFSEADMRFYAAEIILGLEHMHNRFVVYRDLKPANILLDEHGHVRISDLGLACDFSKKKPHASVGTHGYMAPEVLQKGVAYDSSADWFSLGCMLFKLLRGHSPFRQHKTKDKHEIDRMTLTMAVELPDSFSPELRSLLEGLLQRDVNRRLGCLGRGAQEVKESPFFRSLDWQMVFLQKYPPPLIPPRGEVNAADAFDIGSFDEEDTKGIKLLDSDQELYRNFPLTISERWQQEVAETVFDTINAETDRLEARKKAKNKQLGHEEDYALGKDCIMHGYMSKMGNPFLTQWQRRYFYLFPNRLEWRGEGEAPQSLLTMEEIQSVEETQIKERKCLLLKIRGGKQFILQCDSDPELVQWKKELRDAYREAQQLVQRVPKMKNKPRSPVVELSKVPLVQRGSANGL
Tn7 DDE FP: disrupts Tn7 cyclic peptide binding to fibrin D-Dimer-E complex; actives 0.13% (n = 370,000); AID 720508; P02675; FP displacement of FITC-Tn7 peptide from fibrin DD(E); 0% = median of compound wells per plate; inhibition, % at 8.3 µM;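 active = inhibition above the mean of compounds falling within the control limits plus 3 SD of them, cut at about 14% in these data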;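 also: 0% = plate median of compound wells and 100% = 10 µM Aha-Tn7 peptide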
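Assay system: human fibrin DD(E). Input: DD(E) 2 µM final. Medium: Tris buffer with calcium and detergent, pH 7.8. Compound dosing: single point at 8.3 µM. Timing: 10 min plus 3 h, room temperature. Technique: fluorescence polarization of the labelled Tn7 tracer. Read-out: percent inhibition. Replicates: singlicate testing.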
CAL PDZ FP-1: human CAL PDZ-peptide interaction inhibition; inhibition, % at 20 µM; Q9HD26; AID 504414; purified CAL PDZ, TMR-peptide fluorescence polarization, 1 h; actives 0.02% (n = 330,000);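 active = highest replicate inhibition of at least 40%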;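 also: plate controls were DMSO neutral control wells for no effect and unlabeled competitor peptide control wells for full effect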
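Test system: purified CerCALP PDZ construct; Compound dosing: one concentration, 20 µM compound; Also added: TMR-labelled reporter peptide T*-PRC34 bound in PDZ groove; Read-out: inhibition from polarization loss; Controls: unlabelled peptide and DMSO controls; Signal: FP readout, S and P plane fluorescence; Incubation: 1 h at RT.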
ARNT-TACC3 inh: ARNT/TACC3 interaction disruption. Q9Y6A5. AlphaScreen His-ARNT PAS-B/GST-TACC3 binding, luminescence; TACC3 fragment carries E629A point mutation. inhibition, % at 9.99 µM. actives 0.66% (n = 390,000). AID 623870;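 active = mean inhibition of replicates at least 50% and at least half of replicates each reaching 50%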;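 also: 0% = complete ARNT plus TACC3 wells and 100% = ARNT alone without TACC3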
CAL PDZ FP-2: inhibitors of human CAL PDZ peptide binding; Q9HD26; actives 0.92% (n = 300,000); inhibition, % at 24.9 µM; AID 602252; purified CAL PDZ, TMR-peptide fluorescence polarization, 1 h;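 active = mean inhibition of at least 30% with at least half of replicates also reaching 30%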;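 also: 0% = DMSO neutral control and 100% = excess unlabeled competitor peptide PRC23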
DDE Tn6 FP inh: disrupts Tn6 cyclic peptide binding to fibrin D-Dimer-E complex; P02675; inhibition, % at 8.3 µM; actives 0.21% (n = 370,000); Fibrin DD(E) TRITC-Tn6 fluorescence polarization displacement;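 active = inhibition above a per-campaign cutoff: mean of compounds within control limits plus 3 SD, cut at about 15% in these data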;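 also: 0% = median of all compound wells on the plate and 100% = blocking peptide control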
GRK2 CP1: confirmation of human GRK2 inhibitors displacing RNA aptamer | AID 504451 | shares compounds with GRK2 inh | aptamer displacement, % at 10 µM | bead-bound GRK2, FAM-aptamer displacement, flow cytometry | actives 4% (n = 2,000);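 active = aptamer displacement above 40%, near three times the noise of non-fluorescent compounds, on plates passing quality checks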;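 also: negative values mostly reflect intrinsic compound fluorescence rather than true enhancement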
FAM quench CP1: aptamer fluorescence quenching in GRK2 counter-screen; 2,000 tested, under 10 active; Carboxyfluorescein RNA aptamer on beads, flow cytometry quenching; hits give low values; fluorescence response (% of DMSO), % at 10 µM; shares compounds with GRK2 inh;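 active = compounds that quench the bead-bound fluorescent RNA probe, cutting fluorescence to under half of the solvent control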;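 also: counterscreen run without GRK2 so only probe quenching by compound is measured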
GRK2 CP2: confirmation of human GRK2 inhibitors binding RNA aptamer site | shares compounds with GRK2 inh | bead-bound GRK2, FAM-aptamer displacement, flow cytometry | inhibition of aptamer binding, % at 10 µM | 360 tested, under 10 active;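 active = inhibition of aptamer binding above 40%, about triple the noise seen with nonglowing compounds, on plates passing quality control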;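 also: negative values mostly come from compounds that fluoresce themselves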
FAM quench SP: counter-screen for GRK2 binding hits: quenchers of fluorescent RNA aptamer; shares compounds with GRK2 inh; AID 588494; 360 tested, under 10 active; fluorescence response vs DMSO, % at 10 µM; carboxyfluorescein RNA aptamer beads, flow cytometry quenching; hits give low values;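 active = response vs DMSO under 50%, meaning signal dropped by over half, treated as fluorescence quencher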;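 also: labelled aptamer on streptavidin beads without GRK2 as a quench counter-screen; 100% = bead fluorescence of DMSO wells and lower means quenching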
An asterisk follows results filed as active. This is a sample that favours compounds with a hit; in the whole collection about 1.8% have one here.

C[C@H]1CN([C@@H](C)CO)C(=O)c2cc(NS(=O)(=O)c3ccc(F)cc3)ccc2O[C@H]1CN(C)C(=O)Nc1ccc2c(c1)OCO2 was read as ARNT-TACC3 inh 1.
Screening O=C(Cc1cccs1)Nc1nc2c(ccc3ccccc32)s1 returned GRK2 inh 0, Tn7 DDE FP 0, CAL PDZ FP-1 -1, ARNT-TACC3 inh 1, CAL PDZ FP-2 -1, DDE Tn6 FP inh -15, GRK2 CP2 19 and FAM quench SP 102.
CO[C@H]1CC[C@H]2CCOc3ccc(C#N)cc3C(=O)N(C)C[C@H](C)C(=O)N(C)C[C@@H]1O2 was read as ARNT-TACC3 inh -2.
Cc1ccc(CNC(=O)CN2CCN(c3ccc(F)cc3)CC2)cc1 was read as GRK2 inh 43*, Tn7 DDE FP 3, CAL PDZ FP-1 -1, ARNT-TACC3 inh -1, CAL PDZ FP-2 -2, DDE Tn6 FP inh -1, GRK2 CP1 2 and FAM quench CP1 97.
Screening COc1cccc(/C(O)=C2/C(=O)C(=O)N(c3cc(C)on3)C2c2cccs2)c1 (stereo not drawn) returned GRK2 inh 2, Tn7 DDE FP -1, CAL PDZ FP-1 -2, CAL PDZ FP-2 -2 and DDE Tn6 FP inh 1.
Screening O=C(Nn1cnnc1)c1cc(Br)ccc1Cl returned GRK2 inh 53*, Tn7 DDE FP -6, CAL PDZ FP-1 0, ARNT-TACC3 inh 0, CAL PDZ FP-2 -4, DDE Tn6 FP inh 0, GRK2 CP1 -1 and FAM quench CP1 100.
For CNC[C@@H]1Oc2c(NS(=O)(=O)c3ccccc3)cccc2C(=O)N([C@H](C)CO)C[C@H]1C the results were ARNT-TACC3 inh 13.
For Cc1noc(/C=C/N(C)C)c1S(=O)(=O)N1CCCC(C(=O)NCc2ccccc2Cl)C1 (stereo not drawn) the results were GRK2 inh 3, Tn7 DDE FP -3, ARNT-TACC3 inh 2, CAL PDZ FP-2 -9, DDE Tn6 FP inh 7, GRK2 CP1 1 and FAM quench CP1 98.
`CCCCCOc1ccc(/C=N/NC(=O)c2nnn(-c3nonc3N)c2CN2CCCCCC2)cc1` gave GRK2 inh 55*, Tn7 DDE FP -10, CAL PDZ FP-1 0, CAL PDZ FP-2 0, DDE Tn6 FP inh 0, GRK2 CP1 2 and FAM quench CP1 105.
`Cc1ccc(NC(=S)NNC(=O)c2nn(C)cc2Cl)cc1` gave GRK2 inh 1, Tn7 DDE FP -6, ARNT-TACC3 inh 29, CAL PDZ FP-2 -3 and DDE Tn6 FP inh -3.
For O=C(COC(=O)/C=C/c1ccco1)Nc1cc(S(=O)(=O)N2CCOCC2)ccc1Cl the results were GRK2 inh 59*, Tn7 DDE FP 1, CAL PDZ FP-1 0, ARNT-TACC3 inh -7, CAL PDZ FP-2 4, DDE Tn6 FP inh 3, GRK2 CP1 8 and FAM quench CP1 101.
Screening CCOC(=O)C1(Cc2cccc(F)c2)CCN(CC(O)CO)CC1 (stereo not drawn) returned GRK2 inh 78*, Tn7 DDE FP 3, CAL PDZ FP-1 0, ARNT-TACC3 inh -6, CAL PDZ FP-2 -4, DDE Tn6 FP inh -7, GRK2 CP1 -1 and FAM quench CP1 103.
`CC1CCN(c2ccc([N+](=O)[O-])cn2)CC1` gave GRK2 inh 55*, Tn7 DDE FP 5, CAL PDZ FP-1 -1, ARNT-TACC3 inh -9, CAL PDZ FP-2 1, DDE Tn6 FP inh 1, GRK2 CP2 3 and FAM quench SP 98.
`C[C@H]1CN([C@@H](C)CO)C(=O)Cc2cc(NS(C)(=O)=O)ccc2O[C@@H]1CN(C)C(=O)Nc1ccccc1` gave ARNT-TACC3 inh -3.
For CC(C)[C@@H](N)C(=O)N/N=C/c1ccc2nccnc2c1 the results were GRK2 inh 1, Tn7 DDE FP -5, CAL PDZ FP-1 -1, ARNT-TACC3 inh 3, CAL PDZ FP-2 1 and DDE Tn6 FP inh -7.
For COc1ccc(N(C(=O)c2ccco2)S(=O)(=O)c2cccs2)cc1 the results were GRK2 inh 98*, Tn7 DDE FP 6, CAL PDZ FP-1 -2, ARNT-TACC3 inh 11, CAL PDZ FP-2 -1, DDE Tn6 FP inh 0, GRK2 CP1 -1 and FAM quench CP1 97.
NC(=S)N=Nc1c(O)[nH]c2ccccc12 was read as GRK2 inh 1, Tn7 DDE FP 9, CAL PDZ FP-1 -1, ARNT-TACC3 inh 31 and DDE Tn6 FP inh 2.
CCCn1cnc2cc(NCc3ccc(Br)cc3)ccc21 was read as GRK2 inh 0, Tn7 DDE FP -4, ARNT-TACC3 inh 12, CAL PDZ FP-2 -1, DDE Tn6 FP inh 7, GRK2 CP1 -5 and FAM quench CP1 103.
`O=C(C1CCOCC1)N1C[C@H]2[C@@H](c3ccccc31)[C@@H](CO)N2C(=O)Cc1ccccn1` gave ARNT-TACC3 inh 7.
For O=C(NCCN1CCCCC1)[C@H]1[C@H](CO)[C@H]2Cn3c(cccc3=O)[C@@H]1N2C(=O)C1CC1 the results were ARNT-TACC3 inh 6.
Screening COc1cc(C)c(NC(=O)COc2cccc3c2OC(C)(C)C3)cc1OC returned GRK2 inh 41*, CAL PDZ FP-1 0, ARNT-TACC3 inh -11, CAL PDZ FP-2 15, GRK2 CP2 21 and FAM quench SP 99.

Source: PubChem (several laboratories)
